{"data": "Experimental data from different studies", "target": "Casein kinase II subunit alpha' (CSNK2A2, Homo sapiens, UniProt P19784)", "note": "Lines come from different studies, so protocols differ."}
{"SMILES": "C#Cc1n[nH]c2c(-c3cn([C@@H](C)c4ccccc4)c(=O)[nH]c3=O)cc(F)cc12", "test": "enzyme activity, inhibitor", "conditions": "0.1 µM", "endpoint": "inhibition", "value": "1.5%"}
{"SMILES": "COc1ncccc1-c1cnn2ccc(N3CCN(C(=O)OC(C)C)CC3)nc12", "test": "binding, competition with immobilised ligand", "conditions": "1 µM", "endpoint": "remaining binding", "value": "62%"}
{"SMILES": "Cc1nn(C)cc1-c1nc2c(N3CCN(Cc4ccc(Cl)cc4)CC3)c(Cl)cnc2[nH]1", "test": "binding, competition with immobilised ligand", "conditions": "1 µM", "endpoint": "remaining binding", "value": "67%"}
{"SMILES": "O=c1[nH]c2ccccc2n1C1CCN(Cc2ccc(-c3[nH]c4cc5ncnc5cc4nc3-c3ccccc3)cc2)CC1", "test": "cell-free assay", "conditions": "0.5 µM", "endpoint": "remaining signal", "value": "101%"}
{"SMILES": "Nc1ncc(-c2nc(N3CCOCC3)nc(N3CCOCC3)n2)c(C(F)F)n1", "test": "binding, competition with immobilised ligand", "conditions": "10 µM", "endpoint": "remaining binding", "value": "69%"}
{"SMILES": "C#Cc1n[nH]c2c(-c3cn([C@@H](C)c4ccccn4)c(=O)[nH]c3=O)cc(F)cc12", "test": "enzyme activity, inhibitor", "conditions": "0.1 µM", "endpoint": "inhibition", "value": "3.3%"}
{"SMILES": "Cn1cc(-c2cc(F)cc(N3CCn4c(cc5c4CCCC5)C3=O)c2CO)cc(Nc2ccc(N3CCN(C4COC4)CC3)cn2)c1=O", "test": "enzyme activity, inhibitor", "conditions": "0.1 µM", "endpoint": "inhibition", "value": "1%"}
{"SMILES": "CN[C@@H]1C[C@H]2O[C@@](C)([C@@H]1OC)n1c3ccccc3c3c4c(c5c6ccccc6n2c5c31)C(=O)NC4", "test": "enzyme activity, inhibitor", "conditions": "0.5 µM", "endpoint": "activity vs control", "value": "66.6%"}
{"SMILES": "Cn1cc(-c2cccc(N3CCc4c(sc5c4CC(C)(C)C5)C3=O)c2CO)cc(Nc2ccncn2)c1=O", "test": "enzyme activity, inhibitor", "conditions": "1 µM", "endpoint": "inhibition", "value": "4%"}
{"SMILES": "Cn1cncc1[C@@](O)(COc1ccc(C#N)cc1-c1ccc(OC(F)(F)F)cc1)c1ccc(C#N)cc1", "test": "cell-free assay, competition with immobilised ligand", "conditions": "1 µM", "endpoint": "remaining binding", "value": "100%"}
